Xi reactivation: X-chromosome reactivation activator | XiGFP mouse fibroblasts, % GFP-positive cells imaging, 3 d; cells co-treated with 5-aza-dC sensitizer; scaled so ellipticine positive control = 100% | activation, % at 7.58 µM | 0.055% of 360,000 active | AID 743238;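 active = mean normalized replicate activation at least 10% and every replicate at or above 10%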;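 also: 0% = median of on-plate neutral control wells and 100% = ellipticine 6 µM median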
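Assay system: SV40-immortalized XiGFP fibroblast cells, line 68-5-11; buffer or medium: DMEM plus 5-aza-dC sensitizer; compound: one concentration, pinned; timing: compounds 3 days, fix/stain 15 min at room temperature; benchmarks: positive control ellipticine, 6 µM final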
Rpn11 block: blocks the human proteasome subunit Rpn11; O00487; human 26S proteasome, Ub4-pepOG fluorescence polarization; 20S core pre-blocked with epoxomicin; inhibition, % at 20 µM; 0.59% of 360,000 active;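 active = inhibition at 20 µM, scaled to each plate's controls, above about 33%, limit read from the data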
aDG glyco up: alpha-DG glycosylation activation; Pro5-aDG cells, alpha-DG glycosylation AlphaScreen (IIH6); 0% Pro5, 100% B10-LARGE cell signal; activation, % at 10 µM; 0.22% of 360,000 active; AID 624168;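 active = activation of at least 8% versus controls, or a plate z-score of at least 8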;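 also: Pro5 are CHO cells carrying HIG-tagged alpha-DG that lacks glycosylation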
TPT1 inhibitor: blocks Candida albicans tRNA 2'-phosphotransferase | recombinant caTPT1, FP RNA substrate dephosphorylation | inhibition, % at 5 µM | 0.81% of 300,000 active;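 active = inhibition above the mean of all tested compounds plus 3 SD, set per screening campaign, cut at about 24% in these data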;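 also: plate controls were DMSO alone for no effect and ferristatin control at 100 nM for full effect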
HNF4A DNA FP: change in binding of human HNF4 alpha to DNA; 0.3% of 360,000 active; P41235; activity change, % at 10 µM; AID 1224865; HNF4a-FITC DNA binding, fluorescence polarization, 1 h; in the data active = activity change above about 30%, passing the limit was not always enough
Target sequence (P41235 whole entry, looked up): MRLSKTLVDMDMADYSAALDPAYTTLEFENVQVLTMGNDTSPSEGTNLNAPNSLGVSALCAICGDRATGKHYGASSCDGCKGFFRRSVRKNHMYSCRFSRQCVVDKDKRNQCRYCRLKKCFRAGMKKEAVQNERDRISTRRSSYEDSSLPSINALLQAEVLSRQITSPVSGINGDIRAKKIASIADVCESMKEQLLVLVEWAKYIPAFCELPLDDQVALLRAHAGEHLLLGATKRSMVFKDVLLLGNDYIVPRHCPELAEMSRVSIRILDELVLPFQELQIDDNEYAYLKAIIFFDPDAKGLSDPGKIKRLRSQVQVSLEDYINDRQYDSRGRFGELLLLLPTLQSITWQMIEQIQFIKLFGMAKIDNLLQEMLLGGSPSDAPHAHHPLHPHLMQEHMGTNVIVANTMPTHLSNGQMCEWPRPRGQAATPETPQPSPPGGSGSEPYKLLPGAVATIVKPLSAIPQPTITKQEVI
CSN deneddyl inh: blocks human CSN-mediated cullin deneddylation; Q92905; Purified CSN, SCF-Nedd8-OG deneddylation, fluorescence polarization; inhibition, % at 12.5 µM; 0.38% of 360,000 active; AID 651999;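 active = pattern-corrected inhibition above about 35%, with an unprinted fluorescence ratio check between 0.5 and 1.5, limit read from the data, passing the limit was not always enough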;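 also: 0% = enzyme with substrate and 100% = substrate without enzyme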
Target sequence (Q92905 whole entry, looked up, one chain of several): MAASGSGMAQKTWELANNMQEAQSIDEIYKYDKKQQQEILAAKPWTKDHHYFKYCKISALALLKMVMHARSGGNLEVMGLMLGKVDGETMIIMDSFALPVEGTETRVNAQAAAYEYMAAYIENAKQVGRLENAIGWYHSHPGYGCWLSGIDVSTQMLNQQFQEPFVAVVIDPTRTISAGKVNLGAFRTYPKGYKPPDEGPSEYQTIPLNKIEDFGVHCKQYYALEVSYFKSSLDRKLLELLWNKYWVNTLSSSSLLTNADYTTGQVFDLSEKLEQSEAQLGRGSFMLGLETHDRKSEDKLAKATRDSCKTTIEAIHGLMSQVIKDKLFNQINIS
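Test system: Human Csn5 produced in HEK293T cells | Compound: 12.5 µM single point | Times: 90 min, room temperature | Signal: Fluorescence polarization readout | Read-out basis: % inhibition of substrate cleavage by Csn5 | Controls: no-enzyme wells high, enzyme-with-substrate wells low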
TPT1 inh confirm: confirmation of Candida albicans TPT1 inhibitors; shares compounds with TPT1 inhibitor; recombinant caTPT1, fluorescence polarization, RNase T1 coupled; inhibition, % at 5 µM; 74% of 2,400 active;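 active = inhibition above the primary screen limit, the mean inhibition of all tested compounds plus 3 SD, cut at about 25% in these data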
RNase T1 counter: blocks Aspergillus oryzae RNase T1, a TPT1 counter-screen. shares compounds with TPT1 inhibitor. RNase T1 cleavage, fluorescence polarization, 1536-well. AID 2153. 83% of 2,400 active. inhibition, % at 5 µM;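 active = inhibition above the solvent-only control well mean plus 3 SD, limit set per screening run, cut at about 23% in these data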;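 also: plate controls were DMSO wells with enzyme for no effect and wells without RNase T1 for full effect; inhibitors block cleavage so intact labeled substrate keeps polarization high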
Rpn11 inh conf: Rpn11 inhibition confirmation, single concentration; shares compounds with Rpn11 block; purified human 26S proteasome, Ub4-pepOG fluorescence polarization; proteasome pretreated with epoxomicin; inhibition, % at 20 µM; 29% of 1,900 active
MMP-2 inh: counter-screen for RPN11 inhibitors: inhibition of human MMP-2 | shares compounds with Rpn11 block | recombinant MMP-2, FRET peptide cleavage fluorescence | inhibition, % at 20 µM | 4% of 1,900 active | AID 602330;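 also: human MMP-2 activated beforehand with APMA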
Thrombin FP: counter-screen for RPN11 inhibitors: inhibition of bovine thrombin; shares compounds with Rpn11 block; 13% of 1,900 active; bovine thrombin cleavage of Ub4-pepOG, fluorescence polarization; AID 602333; inhibition, % at 20 µM;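 active = mean inhibition at least 40% at 20 µM, or signal 3 deviations below plate average, so some actives read negative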;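 also: plate controls were thrombin with DMSO for no effect and buffer wells lacking thrombin for full effect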
Active calls of the source: *; x = no result shown; + = active, no number. In the library only some 1.3% were active in any assay of this set; here they are far more common. Rule as the data show it, unless noted: active = inhibition above about 40%; inactive = the rest.

SMILES | Xi reactivation | Rpn11 block | aDG glyco up | TPT1 inhibitor | HNF4A DNA FP | CSN deneddyl inh | TPT1 inh confirm | RNase T1 counter | others
Clc1ccc(/C=N/NC2=Nc3cccc4cccc2c34)cc1 | 0.6 | 28.4 | 0.2 | 12.7 | 22.1 | 15.5 | x | x
CN1/C(=C\C=C2/SC(=S)NC2=O)C(C)(C)c2ccccc21 | 1.1 | x | 0.7 | 105.6* | -3.9 | -101.1 | 111.0* | 105.7*
COc1ccc(C(=O)/C=C/c2cn(CN3CCN(C)CC3)c3ccccc23)cc1 | x | 18.7 | 0.6 | 14.7 | 8.8 | 6.9 | x | x
Cc1ccc(C2NC(=O)c3c(sc4c3CCN(C)C4)N2)s1 (stereo unspecified) | x | x | 0.6 | 64.4* | 9.6 | 29.1 | 38.5* | 47.4*
CCN1CCN(Cc2ccc(NC(=O)c3ccc(C)c(NC(=O)c4ccno4)c3)cc2C(F)(F)F)CC1 | 0.1 | -1.4 | -0.1 | -0.6 | 4.5 | 9.4 | x | x
CCCN1[C@@H]2c3ccc(C4=CCCCC4)c(=O)n3C[C@@H]2[C@@H](CO)[C@@H]1C(=O)NCCCN(C)C | 0.3 | x | x | x | x | x | x | x
COc1ccccc1N1C(=O)C2C(C(=O)c3ccccc3)=NN(c3ccc(Br)cc3)C2C1=O (stereo unspecified) | 1.2 | 21.5 | -0.1 | 35.0* | 32.3 | 24.4 | 27.1* | 40.9*
Cc1ccc(NS(=O)(=O)c2cc([N+](=O)[O-])ccc2NNC(=S)Nc2cccc(Cl)c2)c(C)c1 | x | 75.6* | -0.7 | 36.0* | 29.8 | 18.2 | 36.6* | 45.7*
O=C1CCC(=O)N1c1ccc(-c2nc3ccccc3s2)cc1 | 0.2 | 18.2 | -0.2 | 51.5* | 5.0 | 2.9 | 10.7 | 18.2
Cc1cccc(C(=O)Oc2ccccc2/C=N/Nc2ccc([N+](=O)[O-])cc2)c1 | 0.1 | 23.2 | 0.5 | 39.3* | 9.5 | 4.9 | 39.0* | 51.5*
Cc1cc(/C=C2\SC(=O)N(C)C2=O)c(C)n1-c1ccc(O)cc1 | 0.1 | 1.8 | -0.3 | 3.4 | 2.5 | -1.9 | x | x
CCCCC(CC)CNC(=O)c1[nH]c(C)c(C(C)=O)c1C (stereo unspecified) | 0.2 | -1.3 | 0.2 | 3.8 | -1.3 | -0.6 | x | x
O=C(CC1CC1)Nc1ccc2c(c1)[C@H]1C[C@@H](CC(=O)NC3CCCCC3)O[C@H](CO)[C@H]1O2 | -0.1 | x | x | x | x | x | x | x
C[C@H]1CC=CC[C@@H](c2ccc3c(c2)OCO3)NC(=O)[C@H](Cc2ccccc2)N(C)C(=O)c2ccccc2O1 (mixture of isomers) | 0.2 | x | x | x | x | x | x | x
Cc1c2cnn(CC(=O)NCCCN3CCCCC3C)c(=O)c2c(C)n1Cc1ccccc1 (stereo unspecified) | -0.1 | 29.7 | -0.2 | 24.2* | 10.9 | 6.7 | 36.3* | 44.1*
C[C@@H]1CCCCO[C@H](CN(C)C)[C@H](C)CN([C@H](C)CO)C(=O)c2cc(NC(=O)NC3CCCCC3)ccc2O1 | 0.0 | x | x | x | x | x | x | x
COc1ccc2c(c1)c1ccccc1n2C | x | -6.4 | -0.2 | -0.2 | -1.4 | -1.4 | x | x
O=C(C[N+]12CC[N+](CC(=O)c3ccc(F)cc3)(CC1)CC2)c1ccc(F)cc1 | 0.4 | -0.7 | -0.1 | 2.1 | -2.0 | 5.3 | x | x
COCCn1cnnc1SCC(=O)Nc1sc2c(c1C#N)CCC2 | 1.4 | 4.3 | -0.2 | x | -2.1 | 8.6 | x | x
N#CC1(C#N)CC(C=O)=C(N)C1(C#N)CC(=O)c1ccc(F)cc1 (stereo unspecified) | x | 11.9 | 0.1 | 56.9* | 2.5 | 19.9 | 31.6* | 42.5*
COCCNC(=O)C[C@@H]1CC[C@@H]2[C@H](COC[C@@H](O)CN2C(=O)Nc2ccc3c(c2)OCO3)O1 | 0.0 | x | x | x | x | x | x | x
COc1cccc(NC2=Nc3cccc4cccc2c34)c1 | 0.1 | 45.2* | 0.1 | 24.8* | 18.7 | 5.4 | 34.9* | 44.4* | Rpn11 inh conf=44.3*;MMP-2 inh=-25.8;Thrombin FP=20.9
COc1ccc2c3c(n(C)c2c1)[C@@H](CO)N(C(=O)C1CCC1)CC31CN(Cc2cccc(F)c2)C1 | 0.4 | x | x | x | x | x | x | x
O=C(C1=NN(c2ccccc2)C2C(=O)N(c3ccc(Cl)cc3)C(=O)C12)c1ccccc1 (stereo unspecified) | 0.1 | 4.0 | 0.0 | 33.2* | 4.9 | 9.2 | 23.4 | 35.2*
CCN(CC)C(=O)C1=C(C)N(Cc2ccccc2)C(=O)C(CC(=O)NCCc2ccccn2)C1 (stereo unspecified) | 0.1 | 3.3 | 0.1 | x | 1.5 | 0.1 | x | x
SMILES | Xi reactivation | Rpn11 block | aDG glyco up | TPT1 inhibitor | HNF4A DNA FP | CSN deneddyl inh | TPT1 inh confirm | RNase T1 counter | others
COc1ccc(NC(=O)N(C)C[C@H]2OCCCC[C@H](C)Oc3ccc(NS(=O)(=O)c4ccc(F)cc4)cc3C(=O)N([C@@H](C)CO)C[C@H]2C)cc1 | 0.1 | x | x | x | x | x | x | x
CN(C)c1ccc(/C=c2\sc3n(c2=O)CCCN=3)cc1 | x | x | 0.0 | 102.7* | 25.8 | 25.5 | 42.1* | 58.6*
O=C1S/C(=C\c2ccc(N3CCOCC3)o2)C(=O)N1c1ccccc1 | 0.0 | x | -0.4 | + | -20.3 | 4.3 | 185.4* | 166.4*
CCc1ccc(/C=C2/SC(N3CCOCC3)=NC2=O)cc1 | 0.0 | -3.3 | 0.3 | -0.8 | -1.2 | 1.8 | x | x
O=C(Nc1nc2c(s1)CN(Cc1ccccc1)CC2)c1c(F)cccc1F | 0.0 | 46.1* | -0.1 | 24.4* | 27.2 | 6.0 | 36.8* | 48.8* | Rpn11 inh conf=-1.9;MMP-2 inh=-42.5;Thrombin FP=-8.8
C[C@H](CO)N1C[C@H](C)[C@H](CN(C)C(=O)Nc2cccc3ccccc23)Oc2ccc(NC(=O)CCCN(C)C)cc2C1=O | 0.5 | x | x | x | x | x | x | x
CNC[C@@H]1Oc2ccc(NS(=O)(=O)c3cccs3)cc2CC(=O)N([C@H](C)CO)C[C@H]1C | -1.0 | x | x | x | x | x | x | x
COc1ccc(C2CC(c3cccs3)=NN2c2ccc(C=O)cc2)cc1 (stereo unspecified) | 0.1 | x | x | 64.8* | x | x | 67.0* | 72.4*
COc1cc(NC2=Nc3cccc4cccc2c34)cc(OC)c1OC | 0.0 | 41.8* | -0.2 | 31.4* | 9.4 | 4.3 | 32.1* | 43.4* | Rpn11 inh conf=39.5;MMP-2 inh=16.1;Thrombin FP=24.1
CO[C@@H]1CN(C)C(=O)c2cc(NS(=O)(=O)c3ccc(C)cc3)ccc2OC[C@H](C)N(C)C[C@H]1C | 0.5 | x | x | x | x | x | x | x
O=C(C[n+]1cc(Br)cc2ccccc21)c1ccccc1 | 0.2 | x | -0.1 | 39.9* | 25.8 | 14.4 | 48.0* | 63.6*
CCCNC(=O)N(C)C[C@H]1Oc2ncc(-c3ccc(F)cc3)cc2C(=O)N([C@@H](C)CO)C[C@@H]1C | -0.3 | x | x | x | x | x | x | x
